PTEN del growth: growth suppressors of cells with PTEN tumor suppressor deletion | viability, % at 10 µM | HCT116 PTEN-null viability, CellTiter-Glo, 60 h; hits give low values | actives 1.2% (n = 140,000) | AID 827;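 active means viability at or below a set limit, 4 SD under the median of all tested compounds, cut at about 3.7% in these data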;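 further: PTEN knockout HCT116 line with beta catenin targeted HCT116 as companion control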
H69AR inhibit: growth inhibitors of human H69AR lung tumor cells; H69AR lung tumor viability, ATP luminescence, 72 h; hits give low values; viability, % at 10 µM; actives 6% (n = 85,000); AID 598;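 active means viability at or below 40%; inactive means viability above 40%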;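 further: multidrug resistant small cell line overexpressing MRP-1 efflux transporter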
bCat KO growth: beta-catenin-lacking colon tumor cell growth suppression; HCT116 beta-catenin knockout viability, CellTiter-Glo, 60 h; hits give low values; viability, % at 10 µM; actives 1.5% (n = 140,000); AID 818;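 active means viability at or under a set limit, the compound median less 4 SD, cut at about 6% in these data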
HUVEC inhibit: blocks proliferation of human endothelial cells | HUVEC proliferation, CellTiter-Glo luminescence, 72 h; hits give low values | viability, % at 10 µM (by protocol) | actives 1.1% (n = 86,000);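 active means viability at or below 30%; inactive means viability above 30%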
Lung fibro prol: blocks proliferation of human lung fibroblasts | LL 47 human lung fibroblast viability, ATP luminescence; hits give low values | viability, % at 10 µM | actives 1.1% (n = 85,000);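 active means viability at or below 50% in the single dose screen; inactive means viability above 50%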;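 further: compound exposure lasted 72 h before the ATP readout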
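Assay system: human lung fibroblast line LL 47, low passage. Input: 1,150 fibroblasts seeded per well. Times: overnight cell rest, 72 h compound treatment at 37 °C. Evaluation: % viability of median cell-only signal. Technique: luminescent ATP detection, CellTiter-Glo. Control set: cell-only wells, no compound.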
Hits are given with their value; n = inactive; x = no result given. The sample as a whole holds a higher share of hits than the screen did.

SMILES | PTEN del growth | H69AR inhibit | bCat KO growth | HUVEC inhibit | Lung fibro prol
CC(C)c1ccc(O)c(NC(=O)c2ncn[nH]2)c1 | n | n | n | n | n
Cc1ccc(C)c(N2CCN(C(=O)CCCOc3cc(=O)n(C)c4ccccc34)CC2)c1 | n | 2.8 | n | n | n
CCOc1cccc2cc(C(=O)Nc3nccs3)c(=O)oc12 | n | x | n | x | x
CCN(CC)S(=O)(=O)c1ccc(-c2nnc(SCC(=O)N3CCc4ccccc43)o2)cc1 | x | 4.4 | x | n | 35.4
CCOC(=O)c1ccc2c(c1)NC(=O)C(N1CCN(c3ccc(OC)cc3)CC1)S2 (stereo not drawn) | n | 31 | n | n | 46
COc1cccc(NC(=O)COC(=O)c2c(F)cccc2F)c1 | n | x | n | x | x
CC(C)(C)S(=O)(=O)c1cnc2c(-c3ccc(F)cc3)cnn2c1N | n | x | n | x | x
CCOC(=O)C(C)(C)N(Cc1ccc(C)cc1)S(=O)(=O)c1ccc(Cl)c([N+](=O)[O-])c1 | 0.8 | x | 0.9 | x | x
Cc1ccc(NC(=O)CSCC(=O)N2c3ccccc3CCc3ccccc32)cc1 | n | x | n | x | x
CC(C)CSc1nc2c(c(=O)[nH]c(=O)n2C)n1CC(O)COc1cccc2ccccc12 (stereo not drawn) | n | 32 | n | n | n
Cc1ccnc(NC(=S)NC(=O)/C=C/c2ccco2)c1 | n | 26 | n | n | n
Cc1cc(C)n(-c2nnc(NC(C)(C)C)nn2)n1 | n | x | n | x | x
O=C(COC(=O)CNC(=O)c1ccc(Cl)cc1)Nc1ccc(Cl)cc1C(F)(F)F | n | x | n | x | x
Cc1nc(C)c(C(=O)C2=C(O)C(=O)N(CCCN(C)C)C2c2ccco2)s1 (stereo not drawn) | x | n | x | n | n
CCCC(C)NC(=O)COc1ccc(S(=O)(=O)c2ccc(OCC(=O)NC(C)CCC)cc2)cc1 (stereo not drawn) | n | x | n | x | x
Cc1cc(C)c(C)c(S(=O)(=O)N2CCN(Cc3nc4ccccc4[nH]3)CC2)c1C | n | n | n | n | n
COc1ccc2c(Cl)c(C(=O)N/N=C/c3ccc4c(c3)OCO4)sc2c1 | n | x | n | x | x
CCN(CC)c1ccc(-c2nn3c(-c4ccccc4OC)nnc3s2)cc1 | 2.1 | 11.7 | 3.3 | 12.3 | 38.5
OCCNCc1cc(Br)ccc1OCc1ccc(Cl)cc1 | n | x | n | x | x
NC(=O)C1CCN(C2=C(Cl)C(=O)c3ccccc3C2=O)CC1 | n | x | 5.7 | x | x
CC(=O)N1N=C(c2ccco2)CC1c1ccc(Br)cc1 (stereo not drawn) | n | x | n | x | x
CCOc1cc(-n2cnnn2)c(OCC)cc1NC(=O)c1cc2ccc(N(CC)CC)cc2oc1=O | x | 13 | x | n | n
O=C(Nc1nnc(-c2ccccc2Cl)o1)c1ccc(S(=O)(=O)N2CCCCCC2)cc1 | n | 31 | n | 3.0 | n
CCOc1cc(C(=S)N2CCCCC2)ccc1OCC(=O)NCc1ccccc1 | n | 23 | n | n | n
Cc1nc(N2CCN(c3ccccc3)CC2)[nH]c(=O)c1Cc1cccc2ccccc12 | n | 22 | n | n | n
SMILES | PTEN del growth | H69AR inhibit | bCat KO growth | HUVEC inhibit | Lung fibro prol
COc1ccccc1N1C(=O)C2ON(c3ccccc3)C(c3ccc(N(C)C)cc3)C2C1=O (stereo not drawn) | n | 11 | n | n | n
COCCN1C(=O)C(CC(=O)Nc2ccc(C(C)=O)cc2)SC1=Nc1ccccc1 (stereo not drawn) | n | x | n | x | x
Cc1cccc(N(C)C(=O)c2cc3cc4ccc(C)cc4nc3o2)c1 | n | 19 | n | n | n
CC12CCC(c3c(C(=O)O)nn(-c4ccccc4)c31)C2(C)C (stereo not drawn) | n | n | n | n | n
CC(C)CSc1nc2c(c(=O)[nH]c(=O)n2C)n1CCc1ccccc1 | n | n | n | n | n
Cc1ccc(Nc2nc(N)nc(CN3CCc4ccccc4C3)n2)cc1 | n | n | n | n | n
CC(NC(=O)CSc1nc2sc3c(c2c(=O)n1-c1ccccc1)CCCC3)c1ccccc1 (stereo not drawn) | n | 1.9 | n | n | n
O=C(Nc1nccs1)c1cc2c(s1)-c1ccccc1OC2 | n | x | n | x | x
O=C(Nc1nccs1)c1c(O)c2cccc3c2n(c1=O)CCC3 | n | 4.0 | n | n | 48.7
O=C(CN1CCN(S(=O)(=O)c2ccc(Br)cc2)CC1)Nc1ccc2c(c1)OCCO2 | n | 17 | n | n | n
Nc1nc2ccccc2n1C(=O)CCc1ccccc1 | n | 26 | n | n | n
COc1cc(NC(C)CCCN)c2ncccc2c1Oc1ccccc1 (stereo not drawn) | n | x | n | x | x
CCc1cc2cc3c(cc2nc1SCC(=O)Nc1cc(C)on1)OCO3 | n | 30 | n | n | n
Cc1ccccc1NC(=S)N(C)Cc1cn(C)c2ccccc12 | n | x | n | x | x
CC1(C)CC(=O)C2=C(C1)Oc1nc3ccccc3cc1C2C(C#N)C#N (stereo not drawn) | n | 1.6 | n | n | 17
CC(C)=CCCC(C)CN1CCC(O)CC1 (stereo not drawn) | n | n | n | n | n
Oc1ccc2ccccc2c1N=Nc1ccccn1 | 2.6 | x | 2.4 | x | x
COC(=O)/C=C/c1ccsc1NC(C)=O | n | x | n | x | x
NC(=O)Cn1c(S(=O)(=O)Cc2ccccc2)nc2ccccc21 | x | n | x | n | n
CCOC(=O)c1c(CSc2ccccc2)oc2ccc(O)cc12 | n | x | n | x | x
Cc1cccc(NS(=O)(=O)c2cc(C(=O)OC(C)C(=O)NCc3ccc4c(c3)OCO4)ccc2C)c1 (stereo not drawn) | n | x | n | x | x
CC(NC(=O)CSc1nc2c(c(C(F)(F)F)n1)CCc1ccccc1-2)c1ccccc1 (stereo not drawn) | n | n | n | n | n
COc1ccc(/C=C2\SC(=N)N(c3nccs3)C2=O)cc1OC | n | x | n | x | x
CCc1ccc(C(=O)/C=C/c2ccc([N+](=O)[O-])o2)cc1 | 1.5 | 2.6 | 1.9 | 21 | 15
CCOC(=O)C1CCN(C(=S)Nc2cc(OC)c(OC)cc2C(=O)OC)CC1 | n | n | n | n | n
SMILES | PTEN del growth | H69AR inhibit | bCat KO growth | HUVEC inhibit | Lung fibro prol
CC1=C/C(=N\NC(=O)c2ccccc2)CC1 | n | x | n | x | x
CCOC(=O)CCS(=O)(=O)c1nc(-c2ccccc2)cc(C(F)(F)F)n1 | n | 0.8 | n | 28.4 | 3.0
Cc1cc(C)n(-c2nnc3n2N=C(c2c[nH]c4ccccc24)CS3)n1 | n | 17.1 | n | n | n
COc1ccccc1CNC(=O)C1(c2ccc(Cl)cc2)CC1 | n | x | n | x | x
C=CCOC(=O)C1=C(C)NC(SCC(=O)N(CC)CC)=C(C#N)C1c1ccco1 (stereo not drawn) | n | 35.4 | n | n | n
Nc1nonc1C(=O)NCCNCc1c(OCc2ccccc2F)ccc2ccccc12 | n | 11.7 | n | n | n
O=C(CN1CCCN(S(=O)(=O)c2ccc(Br)cc2)CC1)Nc1ccc2cn[nH]c2c1 | x | 2.1 | x | n | n
CCOC(=O)C1=C(NC(=O)c2ccc(Br)o2)Nc2ccccc2N=C1 | n | 31 | n | n | n
